Source: ChEMBL document CHEMBL1932986, “Synthesis and in vitro antimycobacterial activity of compounds derived from (R)- and (S)-2-amino-1-butanol - The crucial role of the configuration” (Eur J Med Chem, 2012)
Values after ≈ are worked out from the molar mass of the structure shown. Active and inactive are the calls of the source. The rule behind the calls is not given here.

Legend:
[1] = test system: Mycobacterium tuberculosis; assay: Antimycobacterial activity against Mycobacterium tuberculosis H37Rv after 45 days; type: functional
How it was run: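 Canetti proportion method. Compound in DMSO is added to Löwenstein–Jensen egg medium before coagulation (30 min, 85 °C), tested at three levels plus a lower one where needed. Tubes are inoculated with H37Rv at 10⁵ cells/ml and incubated 45 days at 37 °C. Colony counts versus drug-free control give percentage inhibition.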

[2] = test system: Mycobacterium tuberculosis; assay: Ratio of ethambutol dihydrochloride MIC to compound MIC for Mycobacterium tuberculosis H37Rv; type: functional
HEK-293T = assay: Cytotoxicity against human HEK293T cells after 72 hrs by MTT assay; type: cell-based
How it was run: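 293T cells in RPMI-1640 with 10% heat-inactivated FCS and 2 mM L-glutamine, 37 °C, 5% CO2. Cells seeded at 3.5 × 10⁵ cells/ml, grown 24 h, then exposed 72 h to DMSO-diluted compounds (final solvent ≤0.5%), ≥8 wells per concentration. MTT added 4 h, formazan dissolved in 5% HCOOH/2-propanol, absorbance read at 580 nm. IC50 obtained by sigmoidal nonlinear regression against untreated control.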

[3] = Selectivity index, ratio of IC50 for human HEK293T cells to MIC for Mycobacterium tuberculosis H37Rv; type: functional, HEK-293T
[4] = Solubility of the compound in deionized water; type: physicochemical
Bacillus subtilis = assay: Antibacterial activity against Bacillus subtilis ATCC 6633 at 50 mg/ml after 24 hrs by agar diffusion test; type: functional
How it was run: (§1)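 Agar diffusion: wells in agar filled with […] DMSO solution of compound at various concentrations; diameter of clear zone around application point measured. Bacteria grown 24 h at 37 °C on nutrient agar. Compounds first screened at 50 mg/ml; those active then tested at lower concentrations. Bracketed value = lowest concentration (mg/ml) giving zone >11 mm, reported only if activity retained at ≤1.25 mg/ml.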

Bacillus = assay: Antibacterial activity against Bacillus idosus B 241 at 50 mg/ml after 24 hrs by agar diffusion test; type: functional; how it was run: as §1
Bacillus mycoides = assay: Antibacterial activity against Bacillus mycoides DSMZ 274 at 50 mg/ml after 24 hrs by agar diffusion test; type: functional; conditions: for zone of inhibition at 50000 µg/mL: DSMZ 274, 24 h, read-out: DIZ; how it was run: as §1
Bacillus cereus = assay: Antibacterial activity against Bacillus cereus ATCC 11778 at 50 mg/ml after 24 hrs by agar diffusion test; type: functional; conditions: for zone of inhibition at 50000 µg/mL: ATCC 11778, 24 h, read-out: DIZ; how it was run: as §1
Staphylococcus aureus = assay: Antibacterial activity against Staphylococcus aureus NRRL B 313 at 50 mg/ml after 24 hrs by agar diffusion test; type: functional; conditions: for zone of inhibition at 50000 µg/mL: NRRL B 313, 24 h, read-out: DIZ
How it was run: (§2)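 Agar diffusion: bacteria grown 24 h at 37 °C on nutrient agar. Wells in the agar are filled with […] of compound solution in DMSO at various concentrations. The diameter of the clear zone around the application point is measured. Bracketed values give the lowest concentration (mg/ml) that produces a zone >11 mm. A first screen is run at 50 mg/ml.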

Escherichia coli = assay: Antibacterial activity against Escherichia coli ATCC 8739 at 50 mg/ml after 24 hrs by agar diffusion test; type: functional; how it was run: as §1
Candida tropicalis = assay: Antifungal activity against Candida tropicalis ATCC 20336 at 50 mg/ml after 72 hrs by agar diffusion test; type: functional; conditions: ATCC 20336, 72 h, read-out: DIZ
How it was run: (§3)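 Agar diffusion: yeasts grown on yeast peptone dextrose agar and fungi on potato dextrose agar. Wells are filled with […] of compound solution in DMSO at various concentrations, and the clear-zone diameter is measured. Bracketed values give the lowest concentration (mg/ml) that produces a zone >11 mm. A first screen is run at 50 mg/ml.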

Saccharomyces cerevisiae = assay: Antifungal activity against Saccharomyces cerevisiae ATCC 9763 at 50 mg/ml after 72 hrs by agar diffusion test; type: functional; conditions: for zone of inhibition at 50000 µg/mL: ATCC 9763, 72 h, read-out: DIZ; how it was run: as §3
Penicillium chrysogenum = assay: Antifungal activity against Penicillium chrysogenum CECT 2802 at 50 mg/ml after 72 hrs by agar diffusion test; type: functional; how it was run: as §3
Priestia megaterium = assay: Antibacterial activity against Bacillus megaterium NRRL 1353895 at 50 mg/ml after 24 hrs by agar diffusion test; type: functional; how it was run: as §1
Acinetobacter johnsonii = assay: Antibacterial activity against Acinetobacter johnsonii ATCC 17909 at 50 mg/ml after 24 hrs by agar diffusion test; type: functional; how it was run: as §1
Micrococcus luteus [5] = assay: Antibacterial activity against Sarcina lutea ATCC 9341 at 50 mg/ml after 24 hrs by agar diffusion test; type: functional; how it was run: as §2
Micrococcus luteus [6] = assay: Antibacterial activity against Micrococcus luteus ATCC 9631 at 50 mg/ml after 24 hrs by agar diffusion test; type: functional; how it was run: as §1

## CC[C@@H](CO)N1Cc2ccccc2C1=O
[1]
  MIC: > 31.2 µM
[2]
  Ratio: 2

## CC[C@H](CO)N1Cc2ccccc2C1
[1]
  MIC: 10.5 µM (≈ 2 µg/mL)
HEK-293T
  IC50: 122 µM
[3]
  Selectivity Index: 11.7
[4]
  solubility: < 1000 µg/mL
Bacillus subtilis; ATCC 6633, 24 h, read-out: DIZ
  zone of inhibition at 50000 µg/mL: 11 mm
Bacillus; B 241, 24 h, read-out: DIZ
  zone of inhibition at 50000 µg/mL: 20 mm
Bacillus mycoides
  zone of inhibition at 50000 µg/mL: 23 mm
Bacillus cereus
  zone of inhibition at 50000 µg/mL: 25 mm
Staphylococcus aureus
  zone of inhibition at 50000 µg/mL: 25 mm
Escherichia coli; ATCC 8739, 24 h, read-out: DIZ
  zone of inhibition at 50000 µg/mL: 25 mm
Candida tropicalis
  zone of inhibition at 50000 µg/mL: 21 mm
Saccharomyces cerevisiae
  zone of inhibition at 50000 µg/mL: 16 mm
Penicillium chrysogenum; CECT 2802, 72 h, read-out: DIZ
  zone of inhibition at 50000 µg/mL: 10 mm

## CC[C@H](CO)Nc1ccc2c3c(cccc13)C(=O)N([C@H](CC)CO)C2=O
[1]
  MIC: 14 µM (≈ 5 µg/mL)
HEK-293T
  IC50: 47 µM
[3]
  Selectivity Index: 3.4
[4]
  solubility: < 1000 µg/mL
Bacillus subtilis
  diameter of the inhibition zone (DIZ): inactive
Bacillus
  diameter of the inhibition zone (DIZ): inactive
Priestia megaterium
  diameter of the inhibition zone (DIZ): inactive
Bacillus mycoides
  diameter of the inhibition zone (DIZ): inactive
Bacillus cereus
  diameter of the inhibition zone (DIZ): inactive
Acinetobacter johnsonii
  diameter of the inhibition zone (DIZ): inactive
Staphylococcus aureus
  diameter of the inhibition zone (DIZ): inactive
Micrococcus luteus [5]
  diameter of the inhibition zone (DIZ): inactive
Saccharomyces cerevisiae
  diameter of the inhibition zone (DIZ): inactive
Penicillium chrysogenum
  diameter of the inhibition zone (DIZ): inactive

## CC[C@@H](CO)NC(=O)c1ccccc1C(=O)N[C@@H](CC)CO
[1]
  MIC: > 16.2 µM
[2]
  Ratio: 2

## CC[C@@H](CO)NP(=O)(c1ccccc1)c1ccccc1
[1]
  MIC: > 17.3 µM
[2]
  Ratio: 2

## CC[C@@H](CO)NC(=O)/C=C/c1ccccc1
[1]
  MIC: > 22.8 µM
[2]
  Ratio: 2

## CC[C@@H](CO)NCCN[C@@H](CC)CO.Cl.Cl [ETHAMBUTOL HYDROCHLORIDE]
[1]
  MIC: 7.22 µM
[4]
  solubility: 100000 µg/mL

## CC(C)=CCC/C(C)=C/CNCCNC1C2CC3CC(C2)CC1C3 (centres undefined) [SQ109]
[2]
  Ratio: 35

## CC[C@H](CO)NC(=O)/C=C/c1ccccc1
[1]
  MIC: 9.12 µM (≈ 2 µg/mL)
HEK-293T
  IC50: 211 µM
[3]
  Selectivity Index: 23.1
[4]
  solubility: < 1000 µg/mL
Bacillus subtilis
  diameter of the inhibition zone (DIZ): inactive
Bacillus
  diameter of the inhibition zone (DIZ): inactive
Priestia megaterium; NRRL 1353895, 24 h, read-out: DIZ
  zone of inhibition at 50000 µg/mL: 12 mm
Bacillus mycoides
  zone of inhibition at 50000 µg/mL: 12 mm
Bacillus cereus
  zone of inhibition at 50000 µg/mL: 12 mm
Acinetobacter johnsonii
  diameter of the inhibition zone (DIZ): inactive
Staphylococcus aureus
  zone of inhibition at 50000 µg/mL: 12 mm
Micrococcus luteus [5]; ATCC 9341, 24 h, read-out: DIZ
  zone of inhibition at 50000 µg/mL: 15 mm
Micrococcus luteus [6]
  diameter of the inhibition zone (DIZ): inactive
Escherichia coli
  diameter of the inhibition zone (DIZ): inactive
Candida tropicalis
  zone of inhibition at 50000 µg/mL: 11 mm
Saccharomyces cerevisiae
  zone of inhibition at 50000 µg/mL: 13 mm
